HKDC1 inhibitor: inhibitors of human hexokinase HKDC1. inhibition, % at 20 µM. 340,000 tested, 0.16% active. recombinant HKDC1, G6PDH/diaphorase resazurin coupled fluorescence;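 active means inhibition above about 35% when tested at 20 µM, limit read from the data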;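 further: plate controls were DMSO wells with enzyme for no effect and DMSO wells lacking enzyme for full effect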
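System: Recombinant HKDC1 hexokinase | Amount: HKDC1 at 5 µg/mL | Reagent: Glucose with 1 mM ATP | Doses: Single 20 µM dose | Incubation: Reaction time 90 min, room temperature, protected from light | Signal: Coupled resazurin fluorescence, excitation 525 nm, emission 613 nm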
A1 inh: inhibitors of the anti-apoptotic protein A1, read as caspase activation. MEF A1-2A-BIM cells, Caspase-Glo 3/7 luminescence, 3 h; percent of clofoctol response, vehicle zero. caspase activation, % (concentration not given with the values). 330,000 tested, 0.066% active. AID 2462;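 active means over half of replicate activation scores above 10%, or exactly half above 10 with the replicate mean above 10; inconclusive means replicate mean below 10 yet half the replicates above 10; inactive means over half of replicates below 10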
LANA-H2B inh: blocks KSHV LANA binding to histone H2A/H2B; Q9QR71; cell-free LANA-H2A/H2B peptide, fluorescence polarization; inhibition, % (concentration not given with the values); 320,000 tested, 0.6% active; AID 2629; in the data active means inhibition mostly above about 10%, no sharp cut-off; inactive means mostly below about 6.7%
Target sequence (Q9QR71 whole entry, looked up): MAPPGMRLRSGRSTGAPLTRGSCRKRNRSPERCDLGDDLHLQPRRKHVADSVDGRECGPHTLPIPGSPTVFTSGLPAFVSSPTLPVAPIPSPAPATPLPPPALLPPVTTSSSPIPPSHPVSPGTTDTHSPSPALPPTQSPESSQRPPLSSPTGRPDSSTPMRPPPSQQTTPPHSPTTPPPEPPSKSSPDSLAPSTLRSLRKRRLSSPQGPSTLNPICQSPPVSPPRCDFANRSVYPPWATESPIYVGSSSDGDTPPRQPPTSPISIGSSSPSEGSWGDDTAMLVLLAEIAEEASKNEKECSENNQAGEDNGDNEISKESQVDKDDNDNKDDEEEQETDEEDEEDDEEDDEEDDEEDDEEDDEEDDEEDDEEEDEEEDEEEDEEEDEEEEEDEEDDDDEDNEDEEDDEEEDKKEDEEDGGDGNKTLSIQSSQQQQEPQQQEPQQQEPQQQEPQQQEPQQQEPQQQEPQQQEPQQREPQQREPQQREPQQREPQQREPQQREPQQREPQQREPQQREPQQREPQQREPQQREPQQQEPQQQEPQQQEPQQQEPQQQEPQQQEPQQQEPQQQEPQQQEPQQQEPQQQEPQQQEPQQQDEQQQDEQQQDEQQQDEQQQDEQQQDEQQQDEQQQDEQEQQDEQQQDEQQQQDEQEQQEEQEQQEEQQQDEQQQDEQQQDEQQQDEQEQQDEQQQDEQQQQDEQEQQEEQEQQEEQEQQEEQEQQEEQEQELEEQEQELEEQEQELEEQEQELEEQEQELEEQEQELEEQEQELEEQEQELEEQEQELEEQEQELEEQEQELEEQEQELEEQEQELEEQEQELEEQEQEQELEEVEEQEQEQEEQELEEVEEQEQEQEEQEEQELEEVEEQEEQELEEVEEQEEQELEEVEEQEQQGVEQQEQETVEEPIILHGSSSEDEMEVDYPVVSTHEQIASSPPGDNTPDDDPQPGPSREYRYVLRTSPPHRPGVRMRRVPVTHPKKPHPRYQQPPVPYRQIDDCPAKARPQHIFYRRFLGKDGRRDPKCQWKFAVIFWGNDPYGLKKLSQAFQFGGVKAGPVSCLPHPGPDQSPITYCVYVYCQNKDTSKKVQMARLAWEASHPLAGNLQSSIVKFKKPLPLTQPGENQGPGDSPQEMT
HDAC3 inhib: inhibitors of human histone deacetylase 3; O15379; recombinant HDAC3, fluorogenic peptide/trypsin coupled, fluorescence; inhibition, % at 8.3 µM; 320,000 tested, 0.15% active; AID 2718; in the data active means inhibition above about 26%, passing the limit was not always enough; inconclusive means no clear call, values can overlap the other calls
ATG4B inhibitor: blocks human ATG4B protease cleavage of LC3 substrate | Q9Y4P1 | ATG4B cleavage of LC3-PLA2, NBD-HPC fluorescence, 1 h | inhibition, % at 8.33 µM | 340,000 tested, 0.51% active; in the data active means inhibition above about 40%
AI-2 QS modul: modulators of Vibrio harveyi AI-2 quorum sensing system | Vibrio harveyi JMH597 AI-2 luminescence/OD600 ratio, 9 h; active compounds read low; strain lacks LuxN and CqsS sensors; 0 = neutral-control median | activity change, % at 7.5 µM | 300,000 tested, 0.4% active; in the data active means activity change below about -75%, passing the limit was not always enough; inconclusive means no clear call, values can overlap the other calls;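 further: luminescence divided by OD600 gain over 9 h not by final OD600 alone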
* hit, by the source's call; ? = inconclusive; . = not tested or not shown; + = active, no number. An excerpt weighted towards active compounds, which were near 1.8% of everything screened.

SMILES | HKDC1 inhibitor | A1 inh | LANA-H2B inh | HDAC3 inhib | ATG4B inhibitor | AI-2 QS modul
Oc1c(Br)cc(C=Nc2ccc3nc(-c4ccccc4)[nH]c3c2)c(O)c1Br | 7 | 1 | 17 | -1 | 21 | 76
Cc1cc2c(cc1S(=O)(=O)C(C)CC(=O)NCc1ccco1)OCC(=O)N2 (stereo not given) | -1 | 0 | 6 | 0 | 6 | 22
CC(/C=C\C=C\c1ccccc1)=N\NC(=O)c1cncc(Br)c1 | -11 | 0 | 77* | -2 | -4 | 8
Cc1ccccc1NS(=O)(=O)c1ccc(C(=O)NCC(c2ccco2)N(C)C)cc1 (stereo not given) | -2 | 1 | 20* | -14 | 3 | 12
Cc1ccc(C(=O)NC(=S)Nc2ccccc2C(F)(F)F)cc1 | -6 | 0 | 0 | 7 | 19 | -87*
Fc1ccccc1NC(=S)N(CCCN1CCOCC1)Cc1cccnc1 | -3 | 0 | 2 | -1 | -2 | 6
O=C(OC[C@H]1O[C@@H](OC(=O)c2cc(O)c(O)c(OC(=O)c3cc(O)c(O)c(O)c3)c2)[C@H](OC(=O)c2cc(O)c(O)c(OC(=O)c3cc(O)c(O)c(O)c3)c2)[C@@H](OC(=O)c2cc(O)c(O)c(OC(=O)c3cc(O)c(O)c(O)c3)c2)[C@@H]1OC(=O)c1cc(O)c(O)c(OC(=O)c2cc(O)c(O)c(O)c2)c1)c1cc(O)c(O)c(OC(=O)c2cc(O)c(O)c(O)c2)c1 | . | 0 | 8 | -8 | . | .
CCCCN1C=C(C(C)=O)C(=O)CC1 | -3 | . | . | . | 6 | .
COc1cccc(C(C(=O)NC2CCCCC2)N(C(=O)c2csnn2)C2CC2)c1 (stereo not given) | -4 | 0 | 13* | 1 | -2 | 14
N#Cc1c(N)[nH]c(=S)c(C#N)c1-c1ccccc1 | 0 | 0 | -2 | -4 | 3 | 10
CCS(=O)(=O)c1ncc(Cl)c(C(=O)Nc2ccc(S(=O)(=O)N3CCCC(C)C3)cc2)n1 (stereo not given) | 7 | 49* | 0 | 10 | -1 | 14
COc1ccccc1-c1ccc(=O)n(CC(=O)NCc2ccco2)n1 | -4 | -1 | 37* | 0 | 6 | 11
O=C(O)c1[nH]c2ccccc2c1C(c1ccccc1)c1c(C(=O)O)[nH]c2ccccc12 | 9 | -1 | -6 | -1 | 12 | 6
O=C(CCl)Nc1cc2[nH]c(=O)[nH]c2cc1Br | 10 | -1 | 4 | -4 | 4 | 29
CC(C(=O)Nc1ccc(F)c(F)c1F)N(C)CCOc1ccccc1 (stereo not given) | -2 | 0 | 11* | 8 | -7 | 5
O=C(NCCc1ccccc1)C1CCN(c2nc3ccccc3o2)CC1 | -5 | 1 | 14* | -4 | 0 | -4
Cn1cnnc1SCc1ccc(C(=O)N/N=C(\CCC(=O)O)c2ccc(C(C)(C)C)cc2)cc1 | 2 | -1 | + | -2 | -5 | .
COc1ccc(CNC(=O)COC(=O)C(CCSC)NC(=O)c2ccco2)cc1OC (stereo not given) | -8 | 0 | 117* | -4 | 7 | .
CN(c1ccc(C(=O)NCCSCc2ccco2)cc1)S(C)(=O)=O | -5 | 0 | -3 | -1 | -9 | 2
COCCN(C(=O)/C=C/c1ccccc1)c1nnc(-c2cccnc2)s1 | 5 | -1 | 56* | -4 | 3 | 1
COc1ccc(C(=O)OCC(=O)c2c[nH]c3ccccc23)cc1OC | -5 | 0 | 1 | -1 | 5 | .
Cc1ccc2nc(N/N=C/c3ccccc3C#N)nc(-c3ccccc3)c2c1 | -1 | -1 | -1 | 2 | 7 | -23
Cc1ccc(-c2nnc(NC(=O)c3ccc([N+](=O)[O-])o3)o2)c(C)c1 | -1 | 1 | . | . | -6 | ?
O=C(C[n+]1ccccc1)Nc1ccccc1[N+](=O)[O-] | -3 | 0 | 111* | 0 | -2 | 14
NC(N)=N/N=C(\N=Nc1ccccc1)c1ccc(Cl)cc1 | -4 | . | . | . | -4 | .
SMILES | HKDC1 inhibitor | A1 inh | LANA-H2B inh | HDAC3 inhib | ATG4B inhibitor | AI-2 QS modul
Cc1ccc2nc3c(c(Nc4ccc(O)cc4)c2c1)CCC3 | 5 | 1 | -4 | . | 12 | 12
O=S(=O)(CCc1ccncc1)c1ccc(Cl)cc1 | -2 | 0 | 0 | 1 | 2 | 18
O=C(CN1CCN(S(=O)(=O)N2CCCCC2)CC1)Nc1ccc(Cl)c(Cl)c1 | 7 | -2 | 45* | 10 | 6 | -4
O=C(CNS(=O)(=O)c1c(F)cc(F)cc1Br)OCC(=O)N1CCCC1=O | -8 | 0 | 1 | 1 | 2 | 12
O=C(NCc1ccccn1)c1ccc(NS(=O)(=O)c2cccc(Cl)c2)cc1 | -4 | 1 | 38* | -2 | 4 | 183
CC(C)C[C@H](NC(=O)c1nc[nH]c1C(=O)N[C@@H](CCCCNC(=O)OC(C)(C)C)C(=O)OC(C)(C)C)C(=O)OC(C)(C)C | 0 | 0 | -6 | 4 | 0 | 6
Cc1ccc(-n2nc(C)c3onc(C)c3c2=O)cc1 | -5 | 0 | 28* | 2 | 0 | 7
C/C(=N\NC(=O)CNC(=O)C1COc2ccccc2O1)c1ccco1 (stereo not given) | -4 | 0 | 1 | -1 | -4 | 3
O=C(NCc1ccccc1)[C@]1(C(F)(F)F)C[C@H](CCc2ccccc2)CCCO1 | -4 | -2 | 0 | -4 | 7 | 21
C/C(C/C(C)=C1/SC(=S)NC1=O)=C1\SC(=S)NC1=O | 17 | . | . | . | 68* | .
CCOC(=O)C(C)C(C)=O (stereo not given) | -5 | 0 | 15* | 0 | -2 | .
CS(=O)(=O)N1CCc2cc(C(=O)OCC(=O)c3ccccc3)ccc21 | 2 | -2 | 4 | 0 | 11 | -77*
C#CCOCCOCCOCCNc1nc(N2CCN(C(=O)[C@H](CCC(=O)O)n3cc([C@@H](N)CC(N)=O)nn3)CC2)nc(N2CCN(C(=O)[C@H](CCC(=O)O)n3cc([C@@H](N)CC(N)=O)nn3)CC2)n1 | -5 | 0 | 156* | -13 | 8 | .
O=C1[C@H](Cc2ccccc2)NCC=CC[C@@H](c2ccc(Cl)cc2)N1Cc1ccccc1 | 4 | . | . | . | -14 | .
O=C(c1ccccc1)c1cc2ccc(O)cc2oc1=O | -5 | -7 | 41* | 0 | -8 | 11
O=C(Nc1cccc(Cl)c1)Nc1csc([N+](=O)[O-])c1 | 7 | -1 | -3 | . | 5 | -91*
COc1ccc(CNC(=O)CN(c2ccc(C(C)C)cc2)S(=O)(=O)c2c(C)noc2C)cc1 | -5 | 1 | 14* | 6 | -1 | 16
Cc1cc(Oc2ccc(C)c(Cl)c2)nc(SCC(=O)c2ccccc2)n1 | -4 | 0 | 16* | -10 | 25 | 21
COc1ccc(-c2noc(CCCC(=O)NC3CCCCC3)n2)cc1 | -1 | 0 | 8 | -2 | 2 | 8
O=C(Cn1[nH]c(=O)c2ccccc2c1=O)OCC(=O)N1CCCc2ccccc21 | 2 | 1 | 0 | -2 | -9 | 47
COc1ccc(CC(=O)Nc2cc(C)ccc2O)cc1OC | -6 | 1 | -10 | 1 | -3 | -78*
O=C(c1ccc(NS(=O)(=O)c2ccc(Cl)c(Cl)c2)cc1)N1CCOCC1 | -6 | . | . | . | -10 | .
CCCCN(C(=O)C1CCCC1)c1c(N)n(Cc2ccccc2)c(=O)[nH]c1=O | -4 | 0 | 5 | 0 | -1 | .
CC(=O)c1cccc(N(CC(=O)Nc2ccccc2C(=O)N2CCCC2)S(C)(=O)=O)c1 | -3 | 1 | -4 | -7 | -7 | 17
